Measurements taken from ChEMBL document CHEMBL4350955, “Novel Chemical Series of 5-Lipoxygenase-Activating Protein Inhibitors for Treatment of Coronary Artery Disease” (J Med Chem, 2019).
Values after ≈ are worked out from the molar mass of the structure shown. One block for each compound: values may come before it. Active and inactive are the calls of the source. The calls are words filed in the database; no cut-off is given here.

Key:
[1] = target: Aryl hydrocarbon receptor (Homo sapiens, UniProt P35869); assay: Agonist activity at AhR in human HepG2 cells assessed as induction of CYP1A1 activity at 0.001 to 30 uM measured after 24 hrs by immunocytochemistry analysis; assay type: ADME, cell-based; conditions: hepg2, 24 h
[2] = target: Voltage-dependent T-type calcium channel subunit alpha-1H (Homo sapiens) (UniProt O95180); assay: Inhibition of human Cav3.2 by Ion-work electrophysiology assay
[3] = target: Sodium channel protein type 5 subunit alpha (Homo sapiens, UniProt Q14524); assay: Inhibition of human NaV1.5 by Ion-work electrophysiology assay
[4] = Half-life in po or iv dosed Sprague-Dawley rat; assay type: ADME, organism-based; conditions: in vivo
[5] = Half-life in Beagle dog at 0.004 to 0.1 umol/kg, iv or 0.1 to 1 umol/kg, po via gavage measured up to 79 hrs; assay type: ADME, organism-based, Canis lupus familiaris; conditions: in vivo
[6] = Volume of distribution at steady state in po or iv dosed Sprague-Dawley rat; assay type: ADME, organism-based; conditions: in vivo, read-out: Vdss
[7] = target: Potassium voltage-gated channel subfamily A member 5 (Homo sapiens, UniProt P22460); assay: Inhibition of human Kv1.5 by Ion-work electrophysiology assay
[8] = target: Potassium/sodium hyperpolarization-activated cyclic nucleotide-gated channel 4 (Homo sapiens, UniProt Q9Y3Q4); assay: Inhibition of human HCN4 by Ion-work electrophysiology assay
[9] = Bioavailability in po dosed Sprague-Dawley rat; assay type: ADME, organism-based; conditions: in vivo
L5178Y = assay: Genotoxicity in mouse L5178Y cells by micronucleus Assay; assay type: toxicity, cell-based
[10] = Distribution coefficient between octanol and sodium phosphate buffer, logD of the compound in pH 7.4 buffer by LC-MS/MS-based shake flask method
CYP450 = CYP450 (Homo sapiens, UniProt P04798+P05177+P05181+P08684+P10632+P10635+P11509+P11712+P13584+P20813+P20815+P20853+P24462+P24903+P33260+P33261+P51589+P78329+P98187+Q02928+Q08477+Q16678+Q16696+Q5TCH4+Q6VVX0+Q7Z449+Q8TAV3+Q96SQ9+Q9HB55); assay: Inhibition of CYP450 assessed as maximum reduction in metabolite formation using coumarin based substrate by fluorescence assay; assay type: ADME, protein assay; conditions: probe coumarin based substrate
[11] = target: T1, Arachidonate 5-lipoxygenase-activating protein (Homo sapiens, UniProt P20292); assay: Inhibition of [3H]MK0591 binding to human FLAP expressed in […] cell membranes measured after 60 to 80 mins by scintillation counting method
T1 sequence (P20292 whole entry): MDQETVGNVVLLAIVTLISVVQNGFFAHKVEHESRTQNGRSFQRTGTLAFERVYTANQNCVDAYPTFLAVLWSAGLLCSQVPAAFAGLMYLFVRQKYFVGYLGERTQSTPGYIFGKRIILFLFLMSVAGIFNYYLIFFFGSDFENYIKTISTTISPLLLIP

[12] = Selectivity ratio of inhibition of COX-1 in human whole blood to Inhibition of 5-lipoxygenase (unknown origin)
[13] = Clearance in Beagle dog at 0.004 to 0.1 umol/kg, iv or 0.1 to 1 umol/kg, po via gavage measured up to 79 hrs; assay type: ADME, organism-based, Canis lupus familiaris; conditions: in vivo
[14] = target: Prostaglandin G/H synthase 2 (Homo sapiens, UniProt P35354); assay: Inhibition of COX-2 in human whole blood assessed as reduction in LPS-stimulated prostaglandin E2 production preincubated for 15 mins followed by LPS stimulation and measured after overnight incubation by EIA; assay type: tissue-based
Prostaglandin G/H synthase 2, sequence (P35354 whole entry): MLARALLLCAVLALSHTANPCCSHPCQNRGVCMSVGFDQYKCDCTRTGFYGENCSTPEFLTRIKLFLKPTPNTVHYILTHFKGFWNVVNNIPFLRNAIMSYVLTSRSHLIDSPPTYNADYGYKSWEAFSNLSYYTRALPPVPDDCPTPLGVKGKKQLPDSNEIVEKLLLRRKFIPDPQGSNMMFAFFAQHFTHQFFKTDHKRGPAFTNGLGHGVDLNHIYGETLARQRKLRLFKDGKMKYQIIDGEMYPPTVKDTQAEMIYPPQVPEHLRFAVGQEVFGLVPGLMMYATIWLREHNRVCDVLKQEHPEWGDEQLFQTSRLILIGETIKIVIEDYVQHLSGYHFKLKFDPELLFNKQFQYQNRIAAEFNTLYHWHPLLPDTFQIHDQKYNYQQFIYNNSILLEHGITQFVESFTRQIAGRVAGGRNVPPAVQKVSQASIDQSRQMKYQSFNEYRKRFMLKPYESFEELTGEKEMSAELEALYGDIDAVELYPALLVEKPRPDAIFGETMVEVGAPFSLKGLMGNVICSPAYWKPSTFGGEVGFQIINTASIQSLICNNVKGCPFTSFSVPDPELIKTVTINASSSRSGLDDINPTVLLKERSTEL

[15] = Metabolic stability in human hepatocytes assessed as parent compound remaining; assay type: ADME, cell-based, Hepatocyte
[16] = target: T2, Arachidonate 5-lipoxygenase-activating protein (Homo sapiens) (UniProt P20292); assay: (§1) Inhibition of FLAP in human whole blood assessed as reduction in calcium ionophore-stimulated LTB4 production preincubated for 30 mins followed by calcium ionophore stimulation and measured after 20 mins by EIA; assay type: tissue-based
T2 sequence (whole entry): T1 sequence (P20292 whole entry)

[17] = target: T1, Arachidonate 5-lipoxygenase-activating protein; assay: as §1; assay type: tissue-based
[18] = Inhibition of FLAP in Beagle dog whole blood assessed as reduction in calcium ionophore-stimulated LTB4 production preincubated for 30 mins followed by calcium ionophore stimulation and measured after 20 mins by EIA; assay type: tissue-based; conditions: Canis lupus familiaris
[19] = Volume of distribution in Beagle dog at 0.004 to 0.1 umol/kg, iv or 0.1 to 1 umol/kg, po via gavage measured up to 79 hrs; assay type: ADME, organism-based, Canis lupus familiaris; conditions: in vivo
[20] = Oral bioavailability in Beagle dog at 0.1 to 1 umol/kg administered twice daily via gavage for 3 days and measured up to 79 hrs; assay type: ADME, organism-based, Canis lupus familiaris; conditions: in vivo
[21] = Protein binding in human plasma assessed as unbound fraction by LC-MS based equilibrium dialysis analysis; assay type: ADME, cell-free
Bile salt export pump = Bile salt export pump (Homo sapiens, UniProt O95342); assay: Inhibition of recombinant human BSEP expressed in baculovirus infected Sf21 insect cell vesicles assessed as reduction in NBD-taurocholate uptake by fluorescence assay; assay type: ADME
[22] = Drug absorption in Beagle dog at 0.004 to 0.1 umol/kg, iv or 0.1 to 1 umol/kg, po via gavage measured up to 79 hrs; assay type: ADME, organism-based, Canis lupus familiaris; conditions: in vivo
[23] = target: Kv channel-interacting protein 2/Potassium voltage-gated channel subfamily D member 3 (Homo sapiens, UniProt Q9UK17+Q9NS61); assay: Inhibition of human Kv4.3/KChIP2 by Ion-work electrophysiology assay; assay type: protein-complex assay
[24] = target: Voltage-gated inwardly rectifying potassium channel KCNH2 (Homo sapiens, UniProt Q12809); assay: Inhibition of human ERG by high-throughput electrophysiology assay
Voltage-gated inwardly rectifying potassium channel KCNH2, sequence (Q12809 whole entry): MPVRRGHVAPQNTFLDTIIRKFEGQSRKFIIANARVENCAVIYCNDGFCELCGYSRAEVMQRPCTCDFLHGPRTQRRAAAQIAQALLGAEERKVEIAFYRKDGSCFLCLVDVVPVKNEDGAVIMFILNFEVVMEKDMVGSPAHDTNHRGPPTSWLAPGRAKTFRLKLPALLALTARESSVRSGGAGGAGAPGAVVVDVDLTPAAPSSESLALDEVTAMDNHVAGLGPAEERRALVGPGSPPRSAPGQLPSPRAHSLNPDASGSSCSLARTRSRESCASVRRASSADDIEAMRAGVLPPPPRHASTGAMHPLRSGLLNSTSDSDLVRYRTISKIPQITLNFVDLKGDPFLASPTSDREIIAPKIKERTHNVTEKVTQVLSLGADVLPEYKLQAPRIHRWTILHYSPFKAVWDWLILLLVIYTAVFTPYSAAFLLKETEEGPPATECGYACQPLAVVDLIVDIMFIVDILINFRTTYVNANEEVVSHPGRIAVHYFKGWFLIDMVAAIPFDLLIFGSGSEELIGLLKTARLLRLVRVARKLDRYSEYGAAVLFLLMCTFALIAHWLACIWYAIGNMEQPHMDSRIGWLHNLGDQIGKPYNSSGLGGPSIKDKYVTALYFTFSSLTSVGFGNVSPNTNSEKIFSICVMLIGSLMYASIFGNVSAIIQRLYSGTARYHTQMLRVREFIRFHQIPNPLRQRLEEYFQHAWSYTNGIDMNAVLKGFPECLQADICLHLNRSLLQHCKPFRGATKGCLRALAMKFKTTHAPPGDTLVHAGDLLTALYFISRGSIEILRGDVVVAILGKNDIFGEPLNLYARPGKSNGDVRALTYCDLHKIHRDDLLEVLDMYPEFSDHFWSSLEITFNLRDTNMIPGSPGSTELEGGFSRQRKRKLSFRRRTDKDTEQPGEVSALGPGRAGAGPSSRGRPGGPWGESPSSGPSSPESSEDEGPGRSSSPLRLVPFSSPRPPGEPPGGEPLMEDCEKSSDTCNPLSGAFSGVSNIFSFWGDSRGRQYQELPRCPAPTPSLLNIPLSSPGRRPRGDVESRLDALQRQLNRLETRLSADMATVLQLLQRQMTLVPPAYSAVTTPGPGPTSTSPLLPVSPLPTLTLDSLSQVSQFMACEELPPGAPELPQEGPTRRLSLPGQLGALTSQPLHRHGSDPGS

[25] = Inhibition of phospholipidosis in rat H42EC3 cells assessed as reduction in NBD-PE accumulation by SYTOX orange staining-based high content imaging analysis; assay type: cell-based
[26] = Genotoxicity in Salmonella typhimurium by Ames test; assay type: toxicity; conditions: salmonella enterica subsp. enterica serovar typhimurium
How it was run: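 Two-strain Salmonella Ames test, with and without metabolic activation by rat liver S9 fraction; applied to amino pyrazole building blocks present in the series.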

[27] = Selectivity ratio of inhibition of COX-2 in human whole blood to Inhibition of 5-lipoxygenase (unknown origin)
HepG2 = assay: Induction of mitochondrial impairment in human HepG2 cells incubated for 24 hrs by CellTiter-Glo Luminescent Cell Viability Assay; assay type: cell-based; conditions: hepg2, 24 h
[28] = Cytotoxicity against human THLE cells incubated for 24 hrs by MTS assay; assay type: cell-based
[29] = Apparent permeability across apical to basolateral side in human Caco2 cells; conditions: Caco-2
[30] = target: ATP-binding cassette sub-family C member 2 (Rattus norvegicus, UniProt Q63120); assay: Inhibition of Sprague-Dawley rat Mrp2 expressed in baculovirus infected Sf21 insect cell vesicles assessed as reduction in CDF uptake by fluorescence assay
[31] = Clearance in po or iv dosed Sprague-Dawley rat; assay type: ADME, organism-based; conditions: in vivo
Canis familiaris = organism: Canis familiaris; assay: Ex vivo inhibition of FLAP in Beagle dog assessed as reduction in ionophore-stimulated LTB4 production by EIA; assay type: functional, organism-based; conditions: Canis lupus familiaris
physchem = conditions: phosphate buffer, pH 7.4
[32] = target: Prostaglandin G/H synthase 1 (Homo sapiens, UniProt P23219); assay: Inhibition of COX-1 in human whole blood assessed as reduction in calcium ionophore-stimulated thromboxane B2 production preincubated for 30 mins followed by calcium ionophore stimulation and measured after 20 mins by EIA; assay type: tissue-based
[33] = Ratio of drug level in blood to plasma in human at 10 uM incubated for 30 mins by LC-MS/MS analysis; assay type: ADME, cell-free
[34] = target: Polyunsaturated fatty acid lipoxygenase ALOX12 (Homo sapiens, UniProt P18054); assay: Inhibition of 12-lipoxygenase (unknown origin)
[35] = target: Polyunsaturated fatty acid lipoxygenase ALOX15 (Homo sapiens, UniProt P16050); assay: Inhibition of 15-lipoxygenase (unknown origin)
[36] = Intrinsic clearance in cryopreserved human hepatocytes assessed as per million cells at 1 uM measured up to 60 mins by LC-MS/MS analysis; assay type: ADME, cell-based, Hepatocyte; conditions: read-out: CLH
[37] = target: Polyunsaturated fatty acid 5-lipoxygenase (Homo sapiens, UniProt P09917); assay: Inhibition of 5-lipoxygenase (unknown origin)
Polyunsaturated fatty acid 5-lipoxygenase, sequence (P09917 whole entry): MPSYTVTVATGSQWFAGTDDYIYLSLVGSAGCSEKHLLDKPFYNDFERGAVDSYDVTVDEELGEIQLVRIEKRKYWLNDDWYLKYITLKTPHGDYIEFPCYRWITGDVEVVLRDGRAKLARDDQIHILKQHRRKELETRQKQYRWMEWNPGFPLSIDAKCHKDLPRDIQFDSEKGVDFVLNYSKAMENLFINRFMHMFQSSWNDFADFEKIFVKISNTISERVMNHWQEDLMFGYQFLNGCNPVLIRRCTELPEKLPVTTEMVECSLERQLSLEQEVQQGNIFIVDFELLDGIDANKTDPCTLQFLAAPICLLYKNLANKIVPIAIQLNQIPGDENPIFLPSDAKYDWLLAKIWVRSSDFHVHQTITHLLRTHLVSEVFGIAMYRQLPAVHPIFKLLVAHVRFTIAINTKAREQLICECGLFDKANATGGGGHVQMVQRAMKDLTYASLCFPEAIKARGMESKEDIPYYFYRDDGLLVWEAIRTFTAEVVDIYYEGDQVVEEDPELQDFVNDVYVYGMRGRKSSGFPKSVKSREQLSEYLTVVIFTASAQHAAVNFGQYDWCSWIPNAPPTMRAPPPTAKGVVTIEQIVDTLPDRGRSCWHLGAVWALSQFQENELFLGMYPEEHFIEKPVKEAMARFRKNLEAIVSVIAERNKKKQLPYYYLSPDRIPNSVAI

[38] = target: Potassium voltage-gated channel subfamily E member 1 (Homo sapiens, UniProt P15382); assay: Inhibition of human IKs by IonWork electrophysiology method
[39] = Protein binding in Sprague-Dawley rat plasma assessed as unbound fraction by LC-MS based equilibrium dialysis analysis; assay type: ADME, cell-free
hERG (KCNH2) = hERG (KCNH2) (Homo sapiens, UniProt Q12809); assay: Inhibition of human ERG at 10 uM high-throughput electrophysiology assay relative to control
hERG (KCNH2), sequence (Q12809 whole entry): as the sequence (Q12809 whole entry) above

Cytochrome P450 2C9 = Cytochrome P450 2C9 (Homo sapiens, UniProt P11712); assay: Inhibition of recombinant human CYP2C9 expressed in Escherichia coli assessed as maximum reduction in metabolite formation using coumarin based substrate by fluorescence assay; assay type: ADME
Cytochrome P450 2C9, sequence (P11712 whole entry): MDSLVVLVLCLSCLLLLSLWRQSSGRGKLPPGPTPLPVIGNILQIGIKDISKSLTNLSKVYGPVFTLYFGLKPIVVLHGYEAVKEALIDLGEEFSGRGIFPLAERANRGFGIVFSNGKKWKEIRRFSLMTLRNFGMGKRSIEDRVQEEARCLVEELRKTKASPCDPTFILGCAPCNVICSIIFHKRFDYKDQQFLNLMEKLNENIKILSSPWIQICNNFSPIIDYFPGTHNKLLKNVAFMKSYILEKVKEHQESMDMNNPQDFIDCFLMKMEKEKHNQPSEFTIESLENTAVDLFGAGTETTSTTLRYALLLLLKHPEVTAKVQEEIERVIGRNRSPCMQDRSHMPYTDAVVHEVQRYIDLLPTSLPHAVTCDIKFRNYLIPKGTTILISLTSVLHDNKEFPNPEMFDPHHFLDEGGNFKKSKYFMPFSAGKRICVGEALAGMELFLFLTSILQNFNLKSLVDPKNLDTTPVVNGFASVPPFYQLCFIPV

Cytochrome P450 3A4 = Cytochrome P450 3A4 (Homo sapiens, UniProt P08684); assay: Inhibition of recombinant human CYP3A4 expressed in Escherichia coli assessed as maximum reduction in metabolite formation using coumarin based substrate by fluorescence assay
Cytochrome P450 3A4, sequence (P08684 whole entry): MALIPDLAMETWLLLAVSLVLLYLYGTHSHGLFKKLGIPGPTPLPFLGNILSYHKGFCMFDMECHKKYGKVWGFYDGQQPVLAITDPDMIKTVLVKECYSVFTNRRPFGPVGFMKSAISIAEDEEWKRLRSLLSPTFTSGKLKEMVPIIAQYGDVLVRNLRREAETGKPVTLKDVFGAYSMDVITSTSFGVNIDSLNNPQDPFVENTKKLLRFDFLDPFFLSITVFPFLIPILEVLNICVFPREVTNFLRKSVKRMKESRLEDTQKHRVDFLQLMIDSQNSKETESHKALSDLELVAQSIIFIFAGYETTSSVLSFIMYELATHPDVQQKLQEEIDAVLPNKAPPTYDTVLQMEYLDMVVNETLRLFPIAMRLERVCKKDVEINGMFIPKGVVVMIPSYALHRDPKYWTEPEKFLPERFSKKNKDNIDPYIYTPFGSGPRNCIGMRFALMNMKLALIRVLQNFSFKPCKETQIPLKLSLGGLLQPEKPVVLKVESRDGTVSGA

[40] = Chemical stability of the compound; assay type: physicochemical

SMILES: Cc1cc(-c2ccc(C(=O)[C@@H]3CCCC[C@H]3C(=O)Nc3cn(C)nc3C)cc2)n[nH]1
Activity [1]: Not Active | inhibition [2]: inactive | inhibition (INH) [3]: Not Active | half-life [4]: 4.5 h | half-life [5]: 3.4 h | Vd [6]: 0.83 L/kg | inhibition (INH) [7]: Not Active | inhibition (INH) [8]: Not Active | bioavailability [9]: 47% | Activity (L5178Y): Non-Toxic | logD [10]: 3 | IC50 (CYP450): > 25.1 µM | IC50 [11]: 0.0631 µM | Selectivity ratio [12]: >= 100 | clearance [13]: 3.33 mL/min/kg | inhibition (INH) [14]: Not Active | Stability [15]: 72% | fpIC50 [16]: 8.1 | IC50 [17]: 0.0631 µM | IC50 [18]: 0.028 µM | Vd [19]: 0.98 L/kg | bioavailability [20]: 51% | fraction unbound [21]: 0.11 | IC50 (Bile salt export pump): 120 µM | ka [22]: 5.3 h⁻¹ | inhibition (INH) [23]: Not Active | IC50 [24]: > 100 µM | EC50 [25]: 32 µM | Activity [26]: Non-Toxic | Selectivity ratio [27]: >= 100 | Activity (HepG2): Non-Toxic | Activity [28]: Non-Toxic | Papp A→B [29]: 20 ×10⁻⁶ cm/s | inhibition (INH) [30]: Not Active | clearance [31]: 6 mL/min/kg | IC50 (Canis familiaris): 0.034 µM | inhibition (Canis familiaris): Dose-dependent effect | solubility at 24 h (physchem): 225 µM (≈ 91.2 µg/mL) | inhibition (INH) [32]: Not Active | blood plasma ratio at 0.5 h, 10 µM [33]: 0.74 | inhibition (INH) [34]: Not Active | inhibition (INH) [35]: Not Active | hepatocyte CLint at 1 µM [36]: 4 µL/min/1e6 cells | inhibition (INH) [37]: Not Active | inhibition (INH) [38]: Not Active | fraction unbound [39]: 0.043

SMILES: Cc1cc(-c2ccc(C(=O)[C@@H]3CCCC[C@H]3C(=O)Nc3cn(C)nc3C#N)cc2)n[nH]1
inhibition at 10 µM (hERG (KCNH2)): 23% | IC50 (Cytochrome P450 2C9): 7.94 µM | logD [10]: 3.5 | fpIC50 [16]: 8.5 | Activity [26]: Non-Toxic | Papp A→B [29]: 27 ×10⁻⁶ cm/s | solubility at 24 h (physchem): 25 µM (≈ 10.4 µg/mL) | hepatocyte CLint at 1 µM [36]: 6 µL/min/1e6 cells

SMILES: Cn1cc(NC(=O)[C@@H]2CCCC[C@H]2C(=O)c2ccc(-c3ccn[nH]3)cc2)c(OC(F)F)n1
Stability [40]: Unstable | logD [10]: 3

Continued, in another order:

logD [10]: 3.7 | IC50 [11]: 0.0126 µM | IC50 (Cytochrome P450 3A4): 3.98 µM | Stability [15]: 76% | fpIC50 [16]: 9 | IC50 [17]: 0.0251 µM | Papp A→B [29]: 57 ×10⁻⁶ cm/s | solubility at 24 h (physchem): 27 µM (≈ 12.4 µg/mL) | hepatocyte CLint at 1 µM [36]: 13 µL/min/1e6 cells
SMILES: Cn1cc(NC(=O)[C@@H]2C[C@@H]3C[C@@H]3C[C@H]2C(=O)c2ccc(-c3cc[nH]n3)cc2)c(C(F)(F)F)n1

logD [10]: 3.5 | IC50 (Cytochrome P450 3A4): 6.31 µM | fpIC50 [16]: 8.3 | Papp A→B [29]: 17 ×10⁻⁶ cm/s | solubility at 24 h (physchem): 31 µM (≈ 14 µg/mL) | hepatocyte CLint at 1 µM [36]: 18 µL/min/1e6 cells
SMILES: Cc1cc(-c2ccc(C(=O)[C@@H]3CCCC[C@H]3C(=O)Nc3cn(C)nc3C(N)=O)c(F)c2)[nH]n1
IC50 [24]: > 31.6 µM
